Experimental data pooled from the literature.
Target: Glycogen synthase kinase-3 beta (GSK3B, Homo sapiens, UniProt P49841)

COc1ncccc1-c1cnn2ccc(N3CCN(C(=O)OC(C)C)CC3)nc12
remaining binding (binding, competition with immobilised ligand; 1 µM): 62%

Cn1cc(-c2cc(F)cc(N3CCn4c(cc5c4CCCC5)C3=O)c2CO)cc(Nc2ccc(N3CCN(C4COC4)CC3)cn2)c1=O
inhibition (enzyme activity, inhibitor; 0.1 µM): 5%

COc1c2c(cc3c1OCO3)CC[N+](C)=C2
inhibition (enzyme activity, inhibitor, ADP detection; 100 µM): 24.8%

Cn1cc(-c2cccc(N3CCc4c(sc5c4CC(C)(C)C5)C3=O)c2CO)cc(Nc2ccncn2)c1=O
inhibition (enzyme activity, inhibitor; 1 µM): -5%

Cn1cncc1[C@](O)(COc1ccc(C#N)cc1-c1ccc(OC(F)(F)F)cc1)c1ccc(C#N)cc1
remaining binding (cell-free assay, competition with immobilised ligand; 1 µM): 93%

COc1cc2c(cc1-c1cc3cc4ccoc4cc3oc1=O)OCO2
inhibition (enzyme activity, inhibitor, ADP detection; 100 µM): 26.4%

O=c1[nH]c2ccccc2n1C1CCN(Cc2ccc(-c3[nH]c4cc5ncnc5cc4nc3-c3ccccc3)cc2)CC1
remaining activity (enzyme activity; 0.5 µM): 113%

Cc1nn(C)cc1-c1nc2c(N3CCN(Cc4ccc(Cl)cc4)CC3)c(Cl)cnc2[nH]1
remaining binding (binding, competition with immobilised ligand; 1 µM): 68%

O=[N+]([O-])c1ccc([As](=O)(O)O)cc1
inhibition (enzyme activity, inhibitor, ADP detection; 100 µM): 5.2%

C#Cc1n[nH]c2c(-c3cn([C@@H](C)c4ccccn4)c(=O)[nH]c3=O)cc(F)cc12
inhibition (enzyme activity, inhibitor; 0.1 µM): -0.1%

Nc1ncc(-c2nc(N3CCOCC3)nc(N3CCOCC3)n2)c(C(F)F)n1
remaining binding (binding, competition with immobilised ligand; 10 µM): 74%

CC(C)(C)c1cc(C=C(C#N)C#N)cc(Br)c1O
remaining activity (enzyme activity, inhibitor; 0.5 µM): 107%

C#Cc1n[nH]c2c(-c3cn([C@@H](C)c4ccccc4)c(=O)[nH]c3=O)cc(F)cc12
inhibition (enzyme activity, inhibitor; 0.1 µM): -3.5%
